Measurements reported in ChEMBL document CHEMBL1129795, “2-Azetidinone cholesterol absorption inhibitors: structure-activity relationships on the heterocyclic nucleus” (1996).

How the values were obtained:
[1] = tested on: Cricetinae gen. sp.; assay: In vivo for cholesterol absorption inhibitory activity using 7-day cholesterol-fed hamster model (expressed as percent change in cholesteryl esters at 50 mg/kg/day); assay type: functional, Cricetulus griseus
Method in brief: (§1)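 Hamsters were fed a high-cholesterol diet for 7 days and gavaged once daily with compound in 0.2 mL corn oil. On the last day, animals were sacrificed and hepatic and serum lipids were determined. Results are given as percent change in hepatic cholesteryl ester or serum cholesterol concentration versus diet-fed controls gavaged with corn oil without drug.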

[2] = tested on: Cricetinae gen. sp.; assay: In vivo cholesterol absorption inhibitory activity using 7-day cholesterol-fed hamster model (expressed as percent change in serum cholesterol at 50 mg/kg/day); assay type: functional, Cricetulus griseus; method in brief: as §1

SMILES | Change [1] [%] | Change [2] [%]
COc1ccc(N2C(=O)[C@H](CCCc3ccccc3)[C@H]2c2ccc(S(C)(=O)=O)cc2)cc1 | -75 | -26
COc1ccc([C@@H]2[C@@H](CCCC3CCCCC3)C(=O)N2c2ccc(OC)cc2)cc1 | -47 | -23
COc1ccc([C@@H]2[C@@H](CCCc3ccccc3)C(=O)N2c2ccc(C#N)cc2)cc1 | -74 | -35
CCCCOc1ccc([C@@H]2[C@@H](CCCc3ccccc3)C(=O)N2c2ccc(OC)cc2)cc1 | -64 | -34
CC[C@@]1(CCCc2ccccc2)C(=O)N(c2ccc(OC)cc2)[C@@H]1c1ccc(OC)cc1 | 0 | 0
CC[C@@]1(c2ccccc2)C(=O)N(c2ccc(OC)cc2)[C@@H]1c1ccc(OC)cc1 | -28 | 0
COc1ccc([C@@H]2[C@@H](CCCc3ccccc3)C(=O)N2Cc2ccccc2)cc1 | 16 | 0
COc1ccc(N2C(=O)[C@@H](CCCc3ccccc3)[C@H]2c2ccc(OC)c(OC)c2)cc1 | 0 | 0
COc1ccc([C@H]2NC(=O)[C@@H]2CCCc2ccccc2)cc1 | 0 | 0
COc1ccc(CN2C(=O)[C@H](CCCc3ccccc3)[C@H]2c2ccc(OC)cc2)cc1 | -26 | 0
COc1ccc([C@@H]2[C@@H](CCCc3ccccc3)C(=O)N2c2ccc(S(C)(=O)=O)cc2)cc1 | -39 | 0
COc1ccc([C@@H]2[C@@H](CCCc3ccccc3)C(=O)N2C(C)C)cc1 | -30 | -16
COc1ccc([C@@H]2[C@@H](CCCc3ccccc3)C(=O)N2c2ccc(C)c(C)c2)cc1 | -39 | -21
COc1ccc([C@@H]2[C@@H](CCCc3ccccc3)C(=O)N2c2ccc(F)cc2)cc1 | -95 | -38
COc1ccc([C@@H]2[C@H](CCc3ccccc3)C(=O)N2c2ccc(OC)cc2)cc1 | -19 | 0
CCCCOc1ccc([C@@H]2[C@H](CCCc3ccccc3)C(=O)N2c2ccc(OC)cc2)cc1 | -70 | -15
COc1ccc(N2C(=O)C(CCCc3ccccc3)[C@]2(c2ccc(OC)cc2)C(F)(F)F)cc1 (some centres not stated) | -11 | 0
COc1ccc(N2C(=O)[C@H](CCCc3ccccc3)[C@H]2c2ccc(NS(C)(=O)=O)cc2)cc1 | -46 | -8
C=CCN1C(=O)[C@H](CCCc2ccccc2)[C@H]1c1ccc(OC)cc1 | 0 | 0
COc1ccc([C@@H]2[C@@H](CCCc3ccccc3)C(=O)N2c2ccc3c(c2)OCO3)cc1 | -52 | -19
COc1ccc([C@H]2N(c3ccc(OC)cc3)C(=O)[C@]2(Cc2ccccc2)c2ccccc2)cc1 | -15 | 23
COc1ccc([C@@H]2[C@H](CCCCCCc3ccccc3)C(=O)N2c2ccc(OC)cc2)cc1 | 0 | -29
COCc1ccc([C@@H]2[C@@H](CCCc3ccccc3)C(=O)N2c2ccc(OC)cc2)cc1 | -56 | -27
COc1ccc([C@@H]2[C@@H](CCCc3ccccc3)C(=O)N2C2CC2)cc1 | -61 | -20
COc1ccc(N2C(=O)[C@H](CCCc3ccccc3)[C@H]2c2ccc(OC(F)(F)F)cc2)cc1 | -29 | 0
COc1ccc(N2C(=O)[C@H](CCCc3ccccc3)[C@H]2c2ccccc2OC)cc1 | 0 | 0

SMILES | Change [1] [%] | Change [2] [%]
COc1ccc(N2C(=O)[C@H](CCCc3ccccc3)[C@H]2c2ccc(Oc3ccccc3)cc2)cc1 | -77 | -37
COc1ccc([C@@H]2[C@@H](CCCc3ccccc3)C(=S)N2c2ccc(OC)cc2)cc1 | -23 | 0
COc1ccc([C@@H]2[C@@H](CCCc3ccccc3)C(=O)N2c2ccccc2)cc1 | -95 | -49
CCN(CC)c1ccc(N2C(=O)[C@H](CCCc3ccccc3)[C@H]2c2ccc(OC)cc2)cc1 | -95 | -51
CCOc1ccc(N2C(=O)[C@H](CCCc3ccccc3)[C@H]2c2ccc(OC)cc2)cc1 | -96 | -57
COc1ccc([C@H]2N(c3ccc(OC)cc3)C(=O)[C@@]2(C)CCCc2ccccc2)cc1 | -56 | 0
COc1ccc(N2C(=O)[C@H](CCCc3ccccc3)[C@H]2c2ccc(N(C)C)cc2)cc1 | -60 | -29
COc1ccc([C@@H]2[C@H](CCCC3CCCCC3)C(=O)N2c2ccc(OC)cc2)cc1 | -28 | 12
COc1ccc(N2C(=O)[C@@H](CCCc3ccccc3)[C@H]2c2ccc(OC(C)C)cc2)cc1 | -78 | -28
COc1ccc([C@@H]2[C@@H](CCCCc3ccccc3)C(=O)N2c2ccc(OC)cc2)cc1 | -23 | -8
COc1ccc(N2C(=O)[C@H](CCCc3ccccc3)[C@H]2c2ccc(OC(C)(C)C)cc2)cc1 | -80 | -26
COc1ccc([C@@H]2[C@@H](CCc3ccccc3)C(=O)N2c2ccc(OC)cc2)cc1 | 0 | 0
COc1ccc(N2C(=O)[C@H](CCCc3ccccc3)[C@H]2c2ccc(F)cc2)cc1 | 12 | 0
COc1ccc(N2C(=O)[C@H](CCCc3ccccc3)[C@H]2c2ccc(OCc3ccccc3)cc2)cc1 | -48 | -15
COc1ccc([C@@H]2[C@@H](CCCc3ccccc3)C(=O)N2C2CCCCC2)cc1 | 0 | 0
COc1ccc([C@H]2N(c3ccc(OC)cc3)C(=O)[C@]2(C)CCCc2ccccc2)cc1 | 21 | 0
COc1ccc([C@H]2N(c3ccccc3)C(=O)[C@@]2(F)CCCc2ccccc2)cc1 | -94 | -30
COc1ccc([C@@H]2[C@@H](CCCc3ccccc3)C(=O)N2c2ccc(Cl)cc2)cc1 | -93 | -44
CC[C@@]1(CCCc2ccccc2)C(=O)N(c2ccc(OC)cc2)[C@@H]1c1ccccc1 | 0 | 0
COc1ccc([C@@H]2[C@@H](CCCc3ccccc3)C(=O)N2c2ccc([S+](C)[O-])cc2)cc1 (some centres not stated) | 0 | -11
COc1ccc([C@@H]2[C@@H](CCCc3ccccc3)C(=O)N2c2ccc(OC)cc2)cc1 [SCH-48461] | -77.5 | -29
COc1ccc([C@@H]2[C@@H](CCCCCCc3ccccc3)C(=O)N2c2ccc(OC)cc2)cc1 | -17 | -19
COc1ccc([C@@H]2[C@@H](CCCc3ccccc3)C(=O)N2c2ccc(OC(F)(F)F)cc2)cc1 | -85 | -34
COc1ccc(C(=O)N2C(=O)[C@H](CCCc3ccccc3)[C@H]2c2ccc(OC)cc2)cc1 | 0 | -25
CC[C@]1(CCCc2ccccc2)C(=O)N(c2ccc(OC)cc2)[C@@H]1c1ccccc1 | -29 | -12
